Shown are actives, neighbours in structure and some others; about 3.1% of the full set was active somewhere.
HCV NS3 hel inh = inhibitors of HCV NS3 helicase, primary screen, biochemical, Cy5 molecular beacon fluorescence | Hepatitis C virus NS3 helicase | NS3 helicase DNA unwinding | inhibition, % at 10.9 µM | 290,000 compounds, 0.56% hits | AID 1800, 2009;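 active means inhibition above the mean of all tested compounds plus 3 SD, set per campaign, cut at about 35% in these data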;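 further: 0% = DMSO wells and 100% = thioflavine S control wells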
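Control set: DMSO versus 110 µM thioflavine S; Material: NS3 helicase fragment of HCV; Measured by: Cy5 fluorescence at 0 and 60 min, beacon hairpin quenching; Read-out basis: percent inhibition from t60/t0 fluorescence ratio; Times: reaction time 60 min, 25 °C; Repeats: single replicate; Compound dosing: single dose, 10.9 µM nominal final, DMSO 0.8% final.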
SUMO HTRF inh = inhibitors of in vitro SUMOylation cascade, primary screen, biochemical, HTRF, uHTS. inhibition, % at 35 µM. SUMO-conjugating enzyme UBC9 (Homo sapiens), P63279. 290,000 compounds, 0.36% hits. HTRF SUMOylation assay, SAE1/SAE2 + UBC9. AID 2006, 2009; in the data active means inhibition above about 50%, passing the limit was not always enough
Target sequence (P63279 whole entry, looked up): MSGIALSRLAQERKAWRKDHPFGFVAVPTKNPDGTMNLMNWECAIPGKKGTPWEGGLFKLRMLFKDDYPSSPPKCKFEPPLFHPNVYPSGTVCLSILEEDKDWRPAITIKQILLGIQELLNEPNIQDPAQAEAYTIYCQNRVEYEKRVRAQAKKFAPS
PHOSPHO1 inh = PubChem AID 1565; Phosphoethanolamine/phosphocholine phosphatase (Homo sapiens), Q8TCT1; recombinant PHOSPHO1, absorbance phosphatase assay; inhibition, % at 13.3 µM; 290,000 compounds, 1.1% hits; in the data active means inhibition above about 60%
Target sequence (Q8TCT1 whole entry, looked up): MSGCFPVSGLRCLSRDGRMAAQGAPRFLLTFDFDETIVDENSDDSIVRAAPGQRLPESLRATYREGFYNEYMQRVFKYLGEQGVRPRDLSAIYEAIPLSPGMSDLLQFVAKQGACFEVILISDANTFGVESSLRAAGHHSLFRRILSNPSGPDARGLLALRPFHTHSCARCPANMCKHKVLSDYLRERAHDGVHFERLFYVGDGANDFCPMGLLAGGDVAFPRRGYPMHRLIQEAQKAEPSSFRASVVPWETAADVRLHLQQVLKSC
IMP-1 inhibitor = IMP-1 metallo-beta-lactamase inhibitors, primary screen, biochemical, epi-absorbance readout, Pseudomonas aeruginosa enzyme; metallo-beta-lactamase IMP-1 (Pseudomonas aeruginosa); purified IMP-1, nitrocefin hydrolysis, epi-absorbance fluorescence; 290,000 compounds, 0.45% hits; inhibition, % at 5.6 µM;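 active means inhibition above the mean plus 3 SD of all compounds in the same screening run, cut at about 4.5% in these data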;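 further: 0% = IMP-1 with DMSO and 100% = DMSO wells lacking enzyme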
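System: Purified IMP-1 | Read-out basis: Percent enzyme inhibition | Controls: IMP-1 with DMSO as 0%, enzyme-free DMSO as 100% | Replicates: One well per compound | Doses: 5.6 µM nominal single concentration | Detection: Epi-absorbance fluorescence, 480 nm excitation, 530 nm emission | Incubation: 25 °C, 15 min preincubation, 25 min reaction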
HCV core dimer = inhibitors of HCV core protein dimerization, primary screen, biochemical, TR-FRET, high-throughput | inhibition, % at 5 µM | 300,000 compounds, 0.33% hits | AID 1899, 2009 | TR-FRET GST/Flag-core106 dimerization, 1536-well;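 active means inhibition above the mean of all tested compounds plus 3 SD, set per screening campaign, cut at about 45% in these data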
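System: GST-tagged and Flag-tagged HCV core protein residues 1-106 / Input: core106 proteins, GST 13.5 nM and Flag 17 nM / Buffer or medium: KF-containing HEPES buffer, pH 7.45, DTT, CHAPS, BSA / Probe or stimulus: Eu-anti-GST and XL665-anti-Flag labelled anti-tag antibodies / Schedule: 4 h, 22.5 °C incubation / Technique: TR-FRET 671 and 617 nm emission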
VIM-2 inhibitor = VIM-2 metallo-beta-lactamase inhibitors, primary screen, biochemical, epi-absorbance readout, Pseudomonas aeruginosa enzyme; purified VIM-2, nitrocefin hydrolysis, epi-absorbance fluorescence; 290,000 compounds, 0.89% hits; inhibition, % at 5.6 µM; AID 1527, 2009;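 active means inhibition above the mean of all tested compounds plus 3 SD, cutoff set per screening run, cut at about 7.5% in these data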;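 further: red hydrolysis product quenches plate fluorescence so inhibitors raise well fluorescence; 0% = enzyme with DMSO and 100% = DMSO without enzyme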
The depositor's hits bear a star; x = no result given.

SMILES	HCV NS3 hel inh	SUMO HTRF inh	PHOSPHO1 inh	IMP-1 inhibitor	HCV core dimer	VIM-2 inhibitor
Cc1ccsc1/C=C/c1ccc2cccc(O)c2n1	4	27	86*	2	-3	-4
CN(C)c1ccc(CNC(=O)c2cc(S(=O)(=O)N3CCOCC3)cn2C)cc1	7	0	23	-1	-9	-1
Cc1ccccc1OCc1n[nH]c(=S)n1Cc1ccccc1	2	9	-19	-5	-2	-4
CCC(C(=O)NCCCN1CCN(C)CC1)n1nc(C)c2sc3ccccc3c2c1=O (stereo unspecified)	-1	14	22	-3	-13	0
O=[N+]([O-])c1ccc2c(c1)N([O-])C1(CCCCC1)[N+]2=O	27	54*	8	-3	x	-4
Cc1ccc(C)c(NC(=O)CN(C)C(=O)c2nn(C)c(=O)c3ccccc23)c1	1	2	20	-1	-3	0
Cc1ccc(C2C=C(c3ccccc3OC(F)F)Nc3ncnn32)cc1 (stereo unspecified)	8	20	-14	-1	2	-2
CCOC(=O)N1CCN(C(=O)Cn2nc(C)c3sc4ccccc4c3c2=O)CC1	7	12	16	-2	-3	3
OCCN(CCO)c1ncnc2c1sc1nc(N3CCOCC3)c3c(c12)CCCC3	-10	12	22	-3	-15	9.0*
O=C1CC[C@@H](CN(Cc2ccccc2)Cc2cn[nH]c2-c2cc3ccccc3o2)N1	-12	14	32	-3	7	-3
CN(C)c1ccc(C2C=C(c3ccc(Cl)cc3OC(F)F)Nc3ncnn32)cc1 (stereo unspecified)	x	14	67*	x	10	x
O=C(CN(CCc1ccccc1)Cc1ccccc1)Oc1ccccc1P(=O)(O)O	22	5	24	0	2	11*
Cn1c(SCC(=O)c2ccc(O)c(O)c2)nnc1-c1cccs1	16	16	62*	0	-2	0
Cc1cc(C)c2nc(-c3ccccn3)cc(C(=O)NCc3cc(C)n(C)n3)c2c1	2	24	34	-2	2	-2
Cc1nn(C)c(NC(=O)c2ccccc2Cl)c1Cl	-9	16	19	-1	-2	-2
CC(C)(C)NC(=O)NC(=O)CSc1n[nH]c(-c2ccccc2Br)n1	-1	9	63*	-1	-3	-1
CC(C)c1ccc(C2CC(=O)N3CN(Cc4ccco4)CSC3=C2C#N)cc1 (stereo unspecified)	24	19	26	0	6	0
Cc1cc(=O)n2c3ccccc3n(CC(O)CN3CCCC3)c2c1C#N (stereo unspecified)	-1	-5	62*	-3	1	5
COc1ccc(NC(=O)N2CCN(c3nc(-c4cccc(OC)c4)cs3)CC2)cc1	-14	9	7	-1	0	-2
N#CC1=C2SCN(Cc3ccccc3)CN2C(=O)CC1c1cccs1 (stereo unspecified)	15	24	68*	-3	15	0
Cc1ccc(CN(Cc2ccccc2)C(=S)NCC(=O)NCc2cccnc2)o1	3	-2	-33	-2	3	-2
O=C(CSc1nc2ccccc2c(=O)n1CCCN1CCOCC1)NC12CC3CC(CC(C3)C1)C2	-58	-2	12	-2	0	-2
Cc1ccc(-c2cc(C(=O)Nc3ccccc3C)c3ccccc3n2)o1	1	6	-7	-3	64*	0
Cc1nc(C(C)NC(=O)c2ccc(OC3CCN(Cc4ccccn4)CC3)cc2)c(C)s1 (stereo unspecified)	-2	x	81*	-4	-15	-2
CCCNC(=O)c1ccc2c(=O)c(O)c(-c3ccsc3)[nH]c2c1	x	53*	26	x	-14	x
SMILES	HCV NS3 hel inh	SUMO HTRF inh	PHOSPHO1 inh	IMP-1 inhibitor	HCV core dimer	VIM-2 inhibitor
C=CCNc1sc(C(=O)c2ccccc2)c(N)c1-c1nc2ccccc2s1	4	-20	98*	-3	26	-1
N#CC1=C(N)SC(N)=C(C#N)C1CCc1ccccc1	19	7	7	-1	40	-6
CC(=O)N1CCN(C(=O)c2ccc(OC3CCN(Cc4ccccn4)CC3)cc2)CC1	6	-4	52	-5	-7	0
Cc1ccc(-c2csc(NC(=O)CCNC(=O)c3ccc(Cl)cc3)n2)cc1	-7	2	42	0	10	1
O=C(CSc1n[nH]c(=O)[nH]c1=O)Nc1ccc(C(=O)O)cc1	3	4	21	7.7*	-2	1
COCCN(C(=O)COC(=O)CCS(=O)(=O)c1ccccc1)c1c(N)n(Cc2ccccc2)c(=O)[nH]c1=O	x	x	x	x	-2	x
CCCCNC(=O)CCCn1c(=S)[nH]c2cc3c(cc2c1=O)OCO3	-5	18	39	-2	0	-1
Cc1nn(CCCC(=O)NCCCN2CCN(C)CC2)c(=O)c2c1sc1ccccc12	-5	12	22	-2	-4	12*
CCC(O)C1CCN(C(=O)c2ccc(OC3CCN(Cc4ccccn4)CC3)cc2)CC1 (stereo unspecified)	14	11	70*	-4	-14	-1
Cc1ccc(OCCC(=O)OCC(=O)NC2CCS(=O)(=O)C2)cc1 (stereo unspecified)	x	x	x	x	0	x
CCCNCC(O)Cn1c2ccccc2n2c(=O)cc(C)c(C#N)c12 (stereo unspecified)	-7	-1	7	0	6	8.5*
Cc1nc2ccccc2c2oc(C(=O)NC3CC3)cc12	10	-1	3	0	-7	8.4*
COC(=O)[C@@H](NC(=O)c1ccc(OC2CCN(Cc3ccccn3)CC2)cc1)C(C)C	3	7	60*	-1	-6	0
O=C1N[C@@H](Cc2cn(S(=O)(=O)c3c(F)c(F)c(F)c(F)c3F)c3ccccc23)C(=O)N[C@H]1Cc1ccccc1	x	x	x	x	49*	x
Cn1c(-c2ccc(Br)o2)nc2cc(Br)ccc21	6	-4	22	-1	-15	8.0*
O=C(NCCNCCO)c1c(O)c2cccc3c2n(c1=O)CCC3	8	21	-30	-2	-4	10.0*
Cc1ccsc1/C=C/c1ccc2ccccc2n1	-1	-11	27	-1	-1	1
CC(C)S(=O)(=O)c1cnc(-c2cccnc2)nc1N	-1	17	23	-3	-8	-3
Cc1ccc2nc(N3CCN(S(=O)(=O)c4ccc(C)c(Cl)c4)CC3)c(C#N)cc2c1	-8	27	21	1	62*	-4
O=C(NCC(O)c1ccc2ccccc2c1)c1c(F)cccc1F (stereo unspecified)	11	10	2	-3	8	-4
CCOC(=O)c1c(NC(=O)C2CCCO2)sc(C(=O)OC(C)(C)C)c1C (stereo unspecified)	5	9	83*	-5	6	-1

Screening data from PubChem BioAssay.
